Experiment [1] relates to Plasmodium berghei. As to the kind of experiment: Antimalarial activity against Plasmodium berghei str. ANKA infected in Swiss albino mouse assessed as survival at 0.048 mmol/kg/day, po qd for 3 days by microscopic analysis relative to control. In kind it is functional. The method in brief: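 P. berghei ANKA infected mice, 4-day suppressive test. Day 0: 0.2 ml of 2 x 10^7 parasitized erythrocytes given i.v. (donor blood, 20-30% parasitemia, diluted in saline). Oral dosing at 0.048 mmol/kg/day from 2 h post-infection, then days 1-3 at 24 h intervals. Vehicle 7% Tween, 3% ethanol in water. Five mice/group. Survival time recorded per mouse; mean compared with vehicle group.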

In experiment [2] the test system is Plasmodium berghei. As to the kind of experiment: Antimalarial activity against Plasmodium berghei str. ANKA infected in Swiss albino mouse assessed as parasitemia at 0.048 mmol/kg/day, po qd […] by microscopic analysis relative to control. In kind it is functional. The method, boiled down: (§1)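 Four-day suppressive test. Mice were infected iv on day 0 with 0.2 ml of 2 × 10^7 P. berghei ANKA-parasitized erythrocytes from a donor mouse, diluted in saline. From 2 h post-infection they were dosed orally at 0.048 mmol/kg/day for days 0–3, five mice per group. The vehicle was 7% Tween and 3% ethanol in water. On day 4, Giemsa smears were scored over 5 fields of about 100 RBC each. Suppression was calculated relative to the vehicle group, taken as 100%.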

Experiment [3] relates to Plasmodium berghei. As to the kind of experiment: Antimalarial activity against Plasmodium berghei str. ANKA infected in Swiss albino mouse assessed as supression of parasitemia at 0.048 mmol/kg/day, po qd for 3 days by microscopic analysis relative to control. Format: functional. The method in brief: as §1
Experiment [4] deals with Leishmania aethiopica. As to the kind of experiment: Antileishmanial activity against amastigote stage of Leishmania aethiopica after 72 hrs by resazurin staining-based fluorescence assay. In kind it is functional, organism-based. The method, boiled down: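 Axenic L. aethiopica amastigotes (50 µl of 2 × 10^7 cells/ml) exposed to serial dilutions at final 0.04–10 µg/ml for 72 h at 31 °C, humidified, 5% CO₂. Resazurin was added at 68 h and fluorescence read at 72 h (ex 530/em 590 nm). EC50 from sigmoidal dose–response fits, mean ± SD of triplicate experiments run in duplicate. Controls were medium alone and 1% DMSO.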

In experiment [5] the test system is Leishmania aethiopica. As to the kind of experiment: Antileishmanial activity against promastigote stage of Leishmania aethiopica after 24 hrs by alamar blue staining-based […]. Format: functional, organism-based. The method, boiled down: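 L. aethiopica promastigotes, 3 × 10^6 per well, given compounds from DMSO stocks in three-fold dilutions at 10 to 0.04 µg/ml (final DMSO ≤0.1%), in duplicate, at room temperature (21 ± 1 °C). Alamar blue (resazurin) was added after 24 h and absorbance read 48 h later at 540 and 630 nm. Negative control was parasites, medium and DMSO.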

Converted amounts (≈) assume the structure as drawn. The source made the active and inactive calls. The calls are words filed in the database; no cut-off is given here.

These results are taken from ChEMBL document CHEMBL3414483, “New heterocyclic hybrids of pyrazole and its bioisosteres: design, synthesis and biological evaluation as dual acting antimalarial-antileishmanial agents” (Eur J Med Chem, 2015).

Turning to `CCN(CC)CCCC(C)Nc1ccnc2cc(Cl)ccc12.O=P(O)(O)O.O=P(O)(O)O` (stereo not given) [CHLOROQUINE PHOSPHATE], the outcome in the experiment on Plasmodium berghei [1] was Active. For the same molecule, the Activity in the experiment on Plasmodium berghei [2] was 0%; in the experiment with Plasmodium berghei [3], 100%.

A word on the IC50: it is the concentration that gives 50% inhibition. Read a high IC50 as weaker potency. For `CCC(=O)N1N=C(c2ccccc2)CC1c1cn(-c2ccc(Br)cc2)nc1-c1ccc(C)cc1` (stereo not given), in the experiment with Plasmodium berghei [1], the Survival came out at 6.86 days. For the same molecule, the figures for the Activity in the experiment on Plasmodium berghei [2] and with Plasmodium berghei [3] were 42% and 51.16%, respectively. The IC50 in the experiment with Leishmania aethiopica [4] was determined as 1.79 µg/mL (≈ 3.49 µM); in the experiment on Leishmania aethiopica [5], 2.04 µg/mL (≈ 3.98 µM).

Consider `Cc1ccc(-c2nn(-c3ccc(Br)cc3)cc2C2CC(c3ccccc3)=NN2c2ccccc2)cc1` (stereo not given), for which the Survival in the experiment on Plasmodium berghei [1] came out at 10.64 days. Besides, the Activity with Plasmodium berghei [2] is reported as 22%; in the experiment on Plasmodium berghei [3] it was 74.42%. In addition, the IC50 came to 1.24 µg/mL (≈ 2.32 µM) with Leishmania aethiopica [4] and 2.91 µg/mL (≈ 5.46 µM) with Leishmania aethiopica [5].

Turning to `O=[N+]([O-])c1ccc(-c2nn(-c3ccc(Br)cc3)cc2C2CC(c3ccccc3)=NN2c2ccccc2)cc1` (stereo not given), the Survival with Plasmodium berghei [1] came out at 9.84 days. Besides, the Activity in the experiment on Plasmodium berghei [2] is listed as 32%; with Plasmodium berghei [3] it was 62.79%. Also, the values for the IC50 in the experiment on Leishmania aethiopica [4] and in the experiment with Leishmania aethiopica [5] were 2.01 µg/mL (≈ 3.56 µM) and 3.85 µg/mL (≈ 6.82 µM), respectively.

Turning to `CC(=O)N(C1=NN(C(C)=O)C(c2cn(-c3ccc(C)cc3)nc2-c2ccc(C)cc2)S1)c1ccccc1` (stereo not given), the Survival with Plasmodium berghei [1] turned out to be 12.22 days. The Activity is 14% in the experiment on Plasmodium berghei [2] and 83.72% in the experiment with Plasmodium berghei [3]. Further, the IC50 with Leishmania aethiopica [4] turned out to be 0.82 µg/mL (≈ 1.61 µM); in the experiment with Leishmania aethiopica [5], 0.862 µg/mL (≈ 1.69 µM).

In the case of `Cc1ccc(-c2nn(-c3ccc(C)cc3)cc2C2CC(c3ccccc3)=NN2)cc1` (stereo not given), the Survival in the experiment with Plasmodium berghei [1] was 7.62 days. Moreover, the Activity amounted to 30% in the experiment on Plasmodium berghei [2] and 65.12% in the experiment with Plasmodium berghei [3]. Also, the IC50 in the experiment on Leishmania aethiopica [4] worked out at 2.37 µg/mL (≈ 6.04 µM); in the experiment with Leishmania aethiopica [5], 2.84 µg/mL (≈ 7.25 µM).

On to `Cc1ccc(-n2cc(C=O)c(-c3ccc([N+](=O)[O-])cc3)n2)cc1`, for which, in the experiment with Plasmodium berghei [1], the Survival came to 7.28 days. Moreover, the Activity turned out to be 32% in the experiment with Plasmodium berghei [2] and 62.79% in the experiment on Plasmodium berghei [3]. The IC50 in the experiment on Leishmania aethiopica [4] was 1.56 µg/mL (≈ 5.08 µM); with Leishmania aethiopica [5] it was 3.64 µg/mL (≈ 11.9 µM).

In the case of `CCC(=O)N1N=C(c2ccccc2)CC1c1cn(-c2ccc(Br)cc2)nc1-c1ccc([N+](=O)[O-])cc1` (stereo not given), in the experiment on Plasmodium berghei [1], the Survival came out at 6.82 days. Moreover, the Activity in the experiment with Plasmodium berghei [2] is 34%; in the experiment with Plasmodium berghei [3], 60.47%. Moreover, the IC50 in the experiment with Leishmania aethiopica [4] worked out at 1.83 µg/mL (≈ 3.36 µM); with Leishmania aethiopica [5], 2.12 µg/mL (≈ 3.9 µM).

On to `Cc1ccc(-n2cc(/C=N/N=c3/scc(-c4ccc(Br)cc4)n3-c3ccccc3)c(-c3ccc([N+](=O)[O-])cc3)n2)cc1`, for which, in the experiment on Plasmodium berghei [1], the Survival is 12.12 days. The results for the Activity in the experiment with Plasmodium berghei [2] and with Plasmodium berghei [3] were 22% and 74.42%, respectively. In addition, the IC50 is 1.78 µg/mL (≈ 2.8 µM) with Leishmania aethiopica [4] and 3.11 µg/mL (≈ 4.9 µM) in the experiment with Leishmania aethiopica [5].

Consider `Cc1ccc(-c2nn(-c3ccc(Br)cc3)cc2/C=C/C(=O)c2ccccc2)cc1`, for which the Survival in the experiment with Plasmodium berghei [1] stood at 11.8 days. Also, the Activity in the experiment with Plasmodium berghei [2] came to 22%; with Plasmodium berghei [3] it was 74.42%. In addition, the values for the IC50 in the experiment with Leishmania aethiopica [4] and in the experiment on Leishmania aethiopica [5] were 1.01 µg/mL (≈ 2.28 µM) and 1.03 µg/mL (≈ 2.32 µM), respectively.

In the case of `Cc1ccc(-c2nn(-c3ccc(C)cc3)cc2C=O)cc1`, in the experiment with Plasmodium berghei [1], the Survival was 8.62 days. For the same molecule, the Activity is given as 33% with Plasmodium berghei [2] and 61.62% in the experiment with Plasmodium berghei [3]. The values for the IC50 in the experiment with Leishmania aethiopica [4] and in the experiment with Leishmania aethiopica [5] were 1.97 µg/mL (≈ 7.13 µM) and 4.06 µg/mL (≈ 14.7 µM), respectively.

On to `Cc1ccc(-c2nn(-c3ccc(Br)cc3)cc2C2CC(c3ccccc3)=NN2)cc1` (stereo not given), for which the Survival with Plasmodium berghei [1] came out at 7.88 days. The Activity in the experiment on Plasmodium berghei [2] was found to be 28%; in the experiment with Plasmodium berghei [3], 67.44%. For the same molecule, the values for the IC50 in the experiment with Leishmania aethiopica [4] and in the experiment with Leishmania aethiopica [5] were 1.88 µg/mL (≈ 4.11 µM) and 2.01 µg/mL (≈ 4.4 µM), respectively.

With `CC(=O)N(C1=NN(C(C)=O)C(c2cn(-c3ccc(Br)cc3)nc2-c2ccc(C)cc2)S1)c1ccccc1` (stereo not given), the Survival with Plasmodium berghei [1] was 12.68 days. For the same molecule, the Activity came out at 12% with Plasmodium berghei [2] and 86.05% in the experiment with Plasmodium berghei [3]. Moreover, the IC50 in the experiment with Leishmania aethiopica [4] turned out to be 0.74 µg/mL (≈ 1.29 µM); in the experiment on Leishmania aethiopica [5] it was 0.468 µg/mL (≈ 0.815 µM).

For `CCCCCCCCCCCCCCCCOP(=O)([O-])OCC[N+](C)(C)C` [MILTEFOSINE], the IC50 amounted to 0.3 µg/mL (≈ 0.736 µM) in the experiment on Leishmania aethiopica [4] and 3.19 µg/mL (≈ 7.83 µM) in the experiment on Leishmania aethiopica [5].
